Measurements from ChEMBL document CHEMBL3243943, “Adrenoceptor blocking agents. 2. 2-(alpha-Hydroxyarylmethyl)-3,3-dimethylaziridines, a new class of selective beta2-adrenoceptor antagonists” (J Med Chem, 1978).
Active and inactive are the calls of the source. The rule behind the calls is not given here.

Tests used:
[1] = target: Beta-2 adrenergic receptor (Cavia porcellus) (UniProt Q8K4Z4); experiment: Inhibition of beta2-adrenergic receptor in guinea pig tracheal chain assessed as reversal of isoproterenol-induced effect at 3.44 X 10^-8 M to 1.376 X 10^-7 M incubated for 15 mins followed by compound washout measured after 30 to 60 mins; settings: Trachea
Sequence of Beta-2 adrenergic receptor (Cavia porcellus) (Q8K4Z4 whole entry, looked up): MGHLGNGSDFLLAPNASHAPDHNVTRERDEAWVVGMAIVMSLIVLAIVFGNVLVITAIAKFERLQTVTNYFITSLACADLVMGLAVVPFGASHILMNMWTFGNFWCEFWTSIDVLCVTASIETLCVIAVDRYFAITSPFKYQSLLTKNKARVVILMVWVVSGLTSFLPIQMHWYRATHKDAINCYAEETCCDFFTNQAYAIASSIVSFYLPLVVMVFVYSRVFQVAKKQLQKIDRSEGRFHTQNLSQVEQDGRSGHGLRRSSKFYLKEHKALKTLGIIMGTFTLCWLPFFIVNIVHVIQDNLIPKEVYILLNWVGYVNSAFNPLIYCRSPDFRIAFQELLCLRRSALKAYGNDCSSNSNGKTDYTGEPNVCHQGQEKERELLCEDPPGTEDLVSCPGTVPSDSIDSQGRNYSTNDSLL

[2] = tested on: Cavia porcellus; experiment: Anesthetic effect in guinea pig at 0.1 % by intradermal wheal method; assay type: functional, organism-based
[3] = tested on: Heart; experiment: Antiarrhythmic activity against guinea pig auricle; assay type: functional, tissue-based; settings: Cavia porcellus
Procedure, shortened: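 Electrically driven isolated guinea pig auricles (Dawes method).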

[4] = target: Beta-2 adrenergic receptor (Cavia porcellus) (UniProt Q8K4Z4); experiment: Competitive inhibition of beta2-adrenergic receptor in guinea pig tracheal chain assessed as reversal of isoproterenol-induced effect at 3.44 X 10^-8 M to 1.376 X 10^-7 M after 15 mins
Procedure, shortened: (§1)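 Isolated guinea pig tracheal chain in Krebs bicarbonate Ringer at 36.5 ± 0.5 °C, gassed with O2 containing 5% CO2. Tone raised with acetylcholine, then cumulative isoproterenol (1×10^-5 to 1×10^-4 M) given after 15-min antagonist exposure. pA2 by linear extrapolation; mean ± SE, n experiments.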

[5] = target: Beta-2 adrenergic receptor (Cavia porcellus, UniProt Q8K4Z4); experiment: Inhibition of beta2-adrenergic receptor in guinea pig tracheal chain assessed as reversal of isoproterenol-induced effect after 15 mins; design: species or system Trachea; settings: read-out: pA2 (converted)
Sequence of Beta-2 adrenergic receptor (Q8K4Z4 whole entry): as the sequence (Q8K4Z4 whole entry, looked up) above

[6] = target: Beta-2 adrenergic receptor (Cavia porcellus) (UniProt Q8K4Z4); experiment: Competitive inhibition of beta2-adrenergic receptor in guinea pig tracheal chain assessed as reversal of isoproterenol-induced effect at 5.36 X 10^-9 M to 8.576 X 10^-8 M after 15 mins; procedure, shortened: as §1
[7] = target: Beta-2 adrenergic receptor (Cavia porcellus) (UniProt Q8K4Z4); experiment: Inhibition of beta2-adrenergic receptor in guinea pig tracheal chain assessed as reversal of isoproterenol-induced effect at 5.36 X 10^-9 M to 8.576 X 10^-8 M incubated for 15 mins followed by compound washout measured after 30 to 60 mins; settings: Trachea
[8] = tested on: Felis catus; experiment: Reversal of epinephrine-induced increase in mean arterial blood pressure in cat at 2.5 mg/kg, iv; assay type: functional
[9] = tested on: Felis catus; experiment: Reversal of isoproterenol-induced increase in mean arterial blood pressure in cat assessed as pressor phase at 2.5 mg/kg, iv; assay type: functional
[10] = target: Beta-1 adrenergic receptor (Cavia porcellus, UniProt B0FL73); experiment: Inhibition of beta1-adrenergic receptor in guinea pig auricle assessed as reversal of isoproterenol-induced effect; settings: read-out: pA2 (converted)
Sequence of Beta-1 adrenergic receptor (B0FL73 whole entry): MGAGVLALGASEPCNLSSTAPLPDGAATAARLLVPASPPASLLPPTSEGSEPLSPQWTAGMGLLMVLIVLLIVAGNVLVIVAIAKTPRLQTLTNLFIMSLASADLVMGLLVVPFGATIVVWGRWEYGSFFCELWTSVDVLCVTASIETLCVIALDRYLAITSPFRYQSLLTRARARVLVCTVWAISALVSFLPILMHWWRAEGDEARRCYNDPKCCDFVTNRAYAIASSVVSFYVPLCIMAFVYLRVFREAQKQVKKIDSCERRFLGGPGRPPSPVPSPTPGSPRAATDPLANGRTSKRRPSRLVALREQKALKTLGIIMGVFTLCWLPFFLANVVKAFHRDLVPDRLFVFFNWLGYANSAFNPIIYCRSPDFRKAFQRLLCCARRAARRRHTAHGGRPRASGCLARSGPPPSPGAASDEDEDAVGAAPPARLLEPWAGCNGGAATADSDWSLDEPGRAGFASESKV

[11] = tested on: Felis catus; experiment: Reversal of isoproterenol-induced increase in mean arterial blood pressure in cat assessed as depressor phase at 2.5 mg/kg, iv; assay type: functional
[12] = target: Beta-2 adrenergic receptor (Cavia porcellus) (UniProt Q8K4Z4); experiment: Competitive inhibition of beta2-adrenergic receptor in guinea pig tracheal chain assessed as reversal of isoproterenol-induced effect at 1.376 X 10^-7 M to 2.752 X 10^-7 M after 15 mins; procedure, shortened: as §1
[13] = target: Beta-2 adrenergic receptor (Cavia porcellus) (UniProt Q8K4Z4); experiment: Inhibition of beta2-adrenergic receptor in guinea pig tracheal chain assessed as reversal of isoproterenol-induced effect at 1.376 X 10^-7 M to 2.752 X 10^-7 M incubated for 15 mins followed by compound washout measured after 30 to 60 mins; settings: Trachea
[14] = tested on: Trachea; experiment: Cholinolytic activity in guinea pig trachea at 2.94 X 10^-7 M to 1.176 X 10^-6 M in presence of acetylcholine; assay type: functional, tissue-based; settings: Cavia porcellus
Procedure, shortened: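 Guinea pig tracheal chain in Krebs bicarbonate Ringer at 36.5 ± 0.5 °C, gassed with O2/5% CO2. Acetylcholine responses examined in presence of test agent.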

[15] = tested on: Ileum; experiment: Cholinolytic activity in guinea pig ileum at 2.94 X 10^-7 M to 1.176 X 10^-6 M in presence of acetylcholine; assay type: functional, tissue-based; settings: Cavia porcellus
Procedure, shortened: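 Isolated guinea pig ileum in oxygenated Tyrode solution at 36.5 ± 0.5 °C. Acetylcholine used as spasmogen; antagonism of contraction by test agent assessed.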

[16] = target: Beta-2 adrenergic receptor (Cavia porcellus) (UniProt Q8K4Z4); experiment: Competitive inhibition of beta2-adrenergic receptor in guinea pig tracheal chain assessed as reversal of isoproterenol-induced effect at 5.868 X 10^-7 M to […] after 15 mins; procedure, shortened: as §1
[17] = target: Beta-2 adrenergic receptor (Cavia porcellus) (UniProt Q8K4Z4); experiment: Inhibition of beta2-adrenergic receptor in guinea pig tracheal chain assessed as reversal of isoproterenol-induced effect at 5.868 X 10^-7 M to […] incubated for 15 mins followed by compound washout measured after 30 to 60 mins; settings: Trachea

Row | Compound | Activity [2] | Activity [3] | Kb [5] [µM] | Activity [8] [%] | Kb [10] [µM] | Activity [11] [%] | also measured
1 | CC1(C)NC1C(O)c1ccccc1 (stereo in doubt; 1b) [listing 1 of 2 here] | inactive | inactive |  |  |  |  | inhibition [1]: inactive; inhibition [4]: Active
2 | CC1(C)NC1C(O)c1ccc2ccccc2c1 (stereo not drawn) | inactive | inactive | 0.00304 | 62 | 344 | -33 | inhibition [6]: Active; inhibition [7]: inactive; Activity [9]: 0%
3 | CC1(C)NC1C(O)c1ccccc1 (stereo in doubt; 1a) [listing 1 of 2 here] |  |  | 0.0619 |  | 43.2 |  | Activity ([8]; 2.5 mg/kg): 0%; Activity ([9]; 2.5 mg/kg): 20%; Activity ([11]; 2.5 mg/kg): -10%
4 | CCN(CC)CCOC(=O)c1ccc(N)cc1 | inactive | inactive |  |  |  |  | 
5 | CC(C)NCC(O)COc1cccc2ccccc12 (stereo not drawn) [PROPRANOLOL] |  | inactive |  | 45 |  | -100 | 
6 | CC1(C)NC1C(O)c1ccccc1 (stereo in doubt; 1b) [listing 2 of 2 here] |  |  | 0.0644 |  | 344 |  | Activity ([8]; 2.5 mg/kg): 11.1%; Activity ([9]; 2.5 mg/kg): 0%; Activity ([11]; 2.5 mg/kg): 0%
7 | CC1(C)NC1C(O)c1ccccc1 (stereo in doubt; 1a) [listing 2 of 2 here] | inactive | inactive |  |  |  |  | inhibition [12]: Active; inhibition [13]: inactive
8 | CC1(C)NC1C(O)c1ccc(Cl)c(Cl)c1 (stereo not drawn) | Active | Active | 0.398 | 0 | 17.4 | 0 | Activity [14]: Active; Activity [15]: Active; inhibition [16]: inactive; Activity [9]: -16%; inhibition [17]: inactive
